ChEMBL document CHEMBL1671761, “Preclinical characterization of BI 201335, a C-terminal carboxylic acid inhibitor of the hepatitis C virus NS3-NS4A protease” (Antimicrob Agents Chemother, 2010)

Key:
[1] = target: Interstitial collagenase (Homo sapiens) (UniProt P03956); assay: Inhibition of human MMP-1 at 10 uM
[2] = Tmax in monkey at 5 mg/kg, po; assay type: ADME, organism-based, Macaca mulatta; design: dose 5 mg/kg, route oral; details: rhesus monkey, in vivo
Method in brief: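 Fasted male rhesus monkeys (3.0-4.8 kg) given a single oral dose in 0.5% Methocel/0.3% Tween 80. Plasma taken by solid-phase extraction and measured by LC-MS/MS at m/z 869.3 (LOQ 10 nM). Noncompartmental analysis. Mean ± SE for three males.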

[3] = Cmax in dog at 5 mg/kg, po; assay type: ADME, organism-based, Canis lupus familiaris; design: dose 5 mg/kg, route oral; details: in vivo
Method in brief: (§1)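 Single oral dose of 5 mg/kg in 0.5% Methocel with 0.3% Tween 80 (10 ml/kg) to fasted male animals: Sprague-Dawley rats (275-300 g, overnight fast with 10% dextrose water), rhesus monkeys, beagle dogs. Rat blood from cannulated carotid at 0-8 h, pooled from 3 rats per time point; monkey/dog n=3. Plasma solid-phase extracted, LC-MS/MS at m/z 869.3; noncompartmental analysis.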

[4] = target: Calpain-1 catalytic subunit (Homo sapiens) (UniProt P07384); assay: Inhibition of human calpain-1 at 10 uM
Trypsin (Homo sapiens) = Trypsin (Homo sapiens) (UniProt P07477+P07478+P35030); assay: Inhibition of human trypsin at 10 uM; assay type: protein assay
Rattus norvegicus [5] = organism: Rattus norvegicus; assay: Inhibition of rat glycine receptor at 10 uM
[6] = target: 5-hydroxytryptamine receptor 6 (Homo sapiens) (UniProt P50406); assay: Inhibition of human 5-HT6 receptor at 10 uM
[7] = target: Neprilysin (Homo sapiens) (UniProt P08473); assay: Inhibition of human neutral endopeptidase from HUV-EC-C cells at 10 uM by fluorimetry
[8] = target: Cathepsin D (Homo sapiens) (UniProt P07339); assay: Inhibition of human cathepsin D; details: concentration not given here
Hepatitis C virus = assay: Antiviral activity against HCV 2a clone JFH1 infected in Huh7 cells assessed as inhibition of viral replication after 72 hrs by RT-PCR; assay type: functional, organism-based, Hepacivirus hominis; details: genotype 2a clone JFH1, Huh-7, 72 h
Method in brief: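 Genotype 2a replicon (Huh-7 cells carrying an unadapted JFH-1 NS3-NS5B subgenomic replicon) was kept with 0.25 mg/ml G418 and plated at 10,000 cells/well without G418. Next day, serial dilutions in DMEM/10% FBS/0.5% DMSO were added for 72 h. Replicon RNA was measured by TaqMan RT-PCR and normalized to total RNA. Mean ± SD, ≥3 experiments.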

Rattus norvegicus [9] = organism: Rattus norvegicus; assay: Inhibition of rat GABA B receptor at 10 uM
[10] = target: Sterol O-acyltransferase 2 (Rattus norvegicus) (UniProt Q7TQM4); assay: Inhibition of rat hapatic, acyl coA cholesterol acetyltransferase at 10 uM
Rattus norvegicus [11] = organism: Rattus norvegicus; assay: Inhibition of rat potassium channel-V at 10 uM
[12] = target: Matrix metalloproteinase-9 (Homo sapiens) (UniProt P14780); assay: Inhibition of human MMP-9 at 10 uM
[13] = target: Pro-cathepsin H (Homo sapiens) (UniProt P09668); assay: Inhibition of human cathepsin H at 10 uM
[14] = target: Inositol 1,4,5-trisphosphate-gated calcium channel ITPR1 (Rattus norvegicus) (UniProt P29994); assay: Inhibition of rat IP3 receptor at 10 uM
[15] = target: Coagulation factor X (Homo sapiens) (UniProt P00742); assay: Inhibition of human factor 10a at 10 uM
[16] = target: 5-hydroxytryptamine receptor 4 (Cavia porcellus) (UniProt O70528); assay: Inhibition of guinea pig 5-HT4 receptor at 10 uM
Rattus norvegicus [17] = organism: Rattus norvegicus; assay: Inhibition of rat GABA-A receptor, chloride channel at 10 uM
[18] = target: Angiotensin-converting enzyme (Oryctolagus cuniculus) (UniProt P12822); assay: Inhibition of rabbit ACE at 10 uM
[19] = target: Alpha-1A adrenergic receptor (Rattus norvegicus) (UniProt P43140); assay: Inhibition of rat adrenergic receptor Alpha-1at 10 uM
[20] = target: Serine/threonine protein phosphatase PP2B-alpha catalytic subunit (Homo sapiens) (UniProt P16298); assay: Inhibition of human PP2B at 10 uM
[21] = AUC (0 to infinity) in rat at 5 mg/kg, po; assay type: ADME, organism-based; design: time infinity, dose 5 mg/kg, route oral; details: plasma; method in brief: as §1
[22] = target: Acetylcholinesterase (Homo sapiens) (UniProt P22303); assay: Inhibition of human acetylcholinesterase at 10 uM
Caspase-4 (Homo sapiens) = Caspase-4 (Homo sapiens) (UniProt P49662); assay: Inhibition of human caspase-4 at 10 uM
[23] = target: Neutrophil collagenase (Homo sapiens) (UniProt P22894); assay: Inhibition of human MMP-8 at 10 uM
[24] = target: Neprilysin (Rattus norvegicus) (UniProt P07861); assay: Inhibition of rat neutral endopeptidase at 10 uM
Caspase-5 (Homo sapiens) = Caspase-5 (Homo sapiens) (UniProt P51878); assay: Inhibition of human caspase-5 at 10 uM
Rattus norvegicus [25] = organism: Rattus norvegicus; assay: Inhibition of rat GABA-A receptor, agonist site at 10 uM; assay type: functional
[26] = target: Adenosine receptor A2a (Homo sapiens) (UniProt P29274); assay: Inhibition of human adenosine A2A receptor at 10 uM
[27] = target: Cathepsin G (Homo sapiens) (UniProt P08311); assay: Inhibition of human cathepsin G at 10 uM
[28] = target: D(2) dopamine receptor (Homo sapiens) (UniProt P14416); assay: Inhibition of human dopamine receptor 2s at 10 uM
Mesocricetus auratus = organism: Mesocricetus auratus; assay: Inhibition of syrian hamster potassium channel-ATP at 10 uM
[29] = target: 5-hydroxytryptamine receptor 7 (Homo sapiens) (UniProt P34969); assay: Inhibition of human 5-HT7 receptor at 10 uM
[30] = Cmax in Sprague-Dawley rat at 5 mg/kg, po; assay type: ADME, organism-based, Sparague-Dawley; design: dose 5 mg/kg, route oral; details: in vivo; method in brief: as §1
[31] = Cmax in monkey at 5 mg/kg, po; assay type: ADME, organism-based, Macaca mulatta; design: dose 5 mg/kg, route oral; details: rhesus monkey, in vivo; method in brief: as §1
[32] = AUC (0 to infinity) in monkey at 5 mg/kg, po; assay type: ADME, organism-based, Macaca mulatta; design: time infinity, dose 5 mg/kg, route oral; details: rhesus monkey, plasma; method in brief: as §1
[33] = Mean retention time in dog at 5 mg/kg, po; assay type: ADME, organism-based, Canis lupus familiaris; design: dose 5 mg/kg, route oral; details: in vivo
Method in brief: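 Fasted male beagle dogs (9.8-13.8 kg) given a single oral dose in 0.5% Methocel/0.3% Tween 80. Plasma taken by solid-phase extraction and measured by LC-MS/MS at m/z 869.3 (LOQ 50 nM). Noncompartmental analysis. Mean ± SE for three males.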

Caspase-2 (Homo sapiens) = Caspase-2 (Homo sapiens) (UniProt P42575); assay: Inhibition of human caspase-2 at 10 uM
[34] = target: Procathepsin L (Homo sapiens) (UniProt P07711); assay: Inhibition of human cathepsin L at 10 uM
[35] = target: Stromelysin-1 (Homo sapiens) (UniProt P08254); assay: Inhibition of human MMP-3 at 10 uM
Cavia porcellus = organism: Cavia porcellus; assay: Inhibition of guinea pig adenosine transporter at 10 uM
Cathepsin C (Bos taurus) = Cathepsin C (Bos taurus) (UniProt Q864S1); assay: Inhibition of bovine cathepsin C at 10 uM
[36] = AUC in monkey at 5 mg/kg, po; assay type: ADME, organism-based, Macaca mulatta; design: dose 5 mg/kg, route oral; details: rhesus monkey, plasma; method in brief: as §1
Rattus norvegicus [37] = organism: Rattus norvegicus; assay: Inhibition of rat mAChR at 10 uM

Sequence of Cathepsin C (Bos taurus) (Q864S1 as listed by the source): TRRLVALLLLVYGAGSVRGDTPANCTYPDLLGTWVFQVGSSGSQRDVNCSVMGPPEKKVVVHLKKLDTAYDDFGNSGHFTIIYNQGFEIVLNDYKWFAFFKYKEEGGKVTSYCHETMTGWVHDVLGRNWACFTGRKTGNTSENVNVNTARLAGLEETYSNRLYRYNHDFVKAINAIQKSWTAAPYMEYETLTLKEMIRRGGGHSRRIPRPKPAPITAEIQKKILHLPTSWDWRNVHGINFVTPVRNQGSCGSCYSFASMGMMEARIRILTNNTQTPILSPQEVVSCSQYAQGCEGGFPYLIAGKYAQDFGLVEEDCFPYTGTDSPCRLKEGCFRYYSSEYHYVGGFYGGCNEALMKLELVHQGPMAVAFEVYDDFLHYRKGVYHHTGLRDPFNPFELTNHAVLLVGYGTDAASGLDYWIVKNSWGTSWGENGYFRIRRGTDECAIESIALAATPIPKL
Sequence of Stromelysin-1 (Homo sapiens) (P08254 100-477 limits assumed): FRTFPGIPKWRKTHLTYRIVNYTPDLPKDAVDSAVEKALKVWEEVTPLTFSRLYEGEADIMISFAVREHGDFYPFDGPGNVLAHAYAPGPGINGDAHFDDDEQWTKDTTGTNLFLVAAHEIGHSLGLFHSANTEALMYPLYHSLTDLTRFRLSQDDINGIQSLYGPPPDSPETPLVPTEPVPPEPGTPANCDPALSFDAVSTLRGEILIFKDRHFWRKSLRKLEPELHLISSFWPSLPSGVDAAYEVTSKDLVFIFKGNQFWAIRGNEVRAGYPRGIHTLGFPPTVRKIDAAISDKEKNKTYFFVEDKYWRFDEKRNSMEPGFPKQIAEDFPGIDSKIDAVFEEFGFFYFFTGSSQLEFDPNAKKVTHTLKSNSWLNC
Sequence of Cathepsin D (Homo sapiens) (P07339 65-162 limits assumed): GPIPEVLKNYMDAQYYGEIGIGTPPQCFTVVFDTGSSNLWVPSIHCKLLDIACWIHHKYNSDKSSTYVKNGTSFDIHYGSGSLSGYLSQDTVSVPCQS
Sequence of Cathepsin D (Homo sapiens) (P07339 169-412 limits assumed): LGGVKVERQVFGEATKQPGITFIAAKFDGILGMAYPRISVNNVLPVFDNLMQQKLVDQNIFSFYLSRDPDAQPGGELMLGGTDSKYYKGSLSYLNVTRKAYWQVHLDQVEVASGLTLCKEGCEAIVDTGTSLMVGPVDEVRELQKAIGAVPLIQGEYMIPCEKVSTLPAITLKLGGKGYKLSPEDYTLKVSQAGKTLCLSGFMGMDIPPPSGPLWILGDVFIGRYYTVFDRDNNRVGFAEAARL
Sequence of Acetylcholinesterase (Homo sapiens) (P22303 whole entry): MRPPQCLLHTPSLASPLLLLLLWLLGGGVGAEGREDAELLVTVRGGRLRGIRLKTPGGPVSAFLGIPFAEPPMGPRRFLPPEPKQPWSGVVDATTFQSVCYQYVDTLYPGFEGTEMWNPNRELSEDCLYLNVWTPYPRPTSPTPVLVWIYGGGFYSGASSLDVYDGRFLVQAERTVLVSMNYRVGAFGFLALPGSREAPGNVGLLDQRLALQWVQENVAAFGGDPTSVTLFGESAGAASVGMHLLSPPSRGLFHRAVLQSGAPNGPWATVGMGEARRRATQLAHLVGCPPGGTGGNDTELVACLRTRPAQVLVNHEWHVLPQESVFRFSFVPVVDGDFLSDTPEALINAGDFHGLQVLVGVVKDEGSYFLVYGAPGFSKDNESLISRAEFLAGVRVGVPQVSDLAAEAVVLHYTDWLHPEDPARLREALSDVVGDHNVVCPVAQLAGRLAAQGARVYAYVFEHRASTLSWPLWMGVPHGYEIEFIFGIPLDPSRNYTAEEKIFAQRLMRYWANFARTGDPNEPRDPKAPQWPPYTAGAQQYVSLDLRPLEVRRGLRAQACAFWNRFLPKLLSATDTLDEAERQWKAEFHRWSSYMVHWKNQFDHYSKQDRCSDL
Sequence of Neprilysin (Homo sapiens) (P08473 whole entry): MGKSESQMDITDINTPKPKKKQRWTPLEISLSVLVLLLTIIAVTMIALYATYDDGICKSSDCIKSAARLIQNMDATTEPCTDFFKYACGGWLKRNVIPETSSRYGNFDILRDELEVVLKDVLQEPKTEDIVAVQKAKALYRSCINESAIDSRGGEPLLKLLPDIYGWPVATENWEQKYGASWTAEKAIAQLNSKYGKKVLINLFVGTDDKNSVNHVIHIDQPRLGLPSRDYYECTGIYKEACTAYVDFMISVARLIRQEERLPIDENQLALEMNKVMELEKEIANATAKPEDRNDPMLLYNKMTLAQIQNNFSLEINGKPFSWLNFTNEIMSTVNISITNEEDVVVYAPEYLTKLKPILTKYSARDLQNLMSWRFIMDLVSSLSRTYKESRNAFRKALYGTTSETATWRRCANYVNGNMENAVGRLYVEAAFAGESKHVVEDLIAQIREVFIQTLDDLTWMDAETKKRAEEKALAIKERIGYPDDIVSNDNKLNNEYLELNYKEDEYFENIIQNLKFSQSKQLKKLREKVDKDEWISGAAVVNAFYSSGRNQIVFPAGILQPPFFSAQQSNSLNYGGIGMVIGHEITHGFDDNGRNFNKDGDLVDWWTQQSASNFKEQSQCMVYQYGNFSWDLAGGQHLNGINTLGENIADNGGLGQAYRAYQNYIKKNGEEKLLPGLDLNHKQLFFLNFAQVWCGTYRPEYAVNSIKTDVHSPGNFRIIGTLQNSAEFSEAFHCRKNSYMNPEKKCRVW
Sequence of Caspase-4 (Homo sapiens) (P49662 81-270 limits assumed): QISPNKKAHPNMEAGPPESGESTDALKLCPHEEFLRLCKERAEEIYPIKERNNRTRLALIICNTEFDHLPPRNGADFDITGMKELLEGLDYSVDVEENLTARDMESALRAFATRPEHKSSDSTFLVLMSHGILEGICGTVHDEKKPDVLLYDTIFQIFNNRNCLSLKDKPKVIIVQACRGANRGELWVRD
Sequence of Caspase-4 (Homo sapiens) (P49662 290-377 limits assumed): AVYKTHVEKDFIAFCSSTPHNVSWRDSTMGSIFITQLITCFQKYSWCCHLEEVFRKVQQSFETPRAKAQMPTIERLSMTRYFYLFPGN
Sequence of Pro-cathepsin H (Homo sapiens) (P09668 116-335 limits assumed, other chains not shown): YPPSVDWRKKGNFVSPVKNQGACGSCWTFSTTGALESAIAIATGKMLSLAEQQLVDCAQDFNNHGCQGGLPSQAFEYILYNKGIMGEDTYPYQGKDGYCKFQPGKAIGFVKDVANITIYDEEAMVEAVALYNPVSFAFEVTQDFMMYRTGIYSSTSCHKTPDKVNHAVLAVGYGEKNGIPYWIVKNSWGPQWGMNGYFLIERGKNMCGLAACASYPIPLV
Sequence of 5-hydroxytryptamine receptor 6 (Homo sapiens) (P50406 whole entry): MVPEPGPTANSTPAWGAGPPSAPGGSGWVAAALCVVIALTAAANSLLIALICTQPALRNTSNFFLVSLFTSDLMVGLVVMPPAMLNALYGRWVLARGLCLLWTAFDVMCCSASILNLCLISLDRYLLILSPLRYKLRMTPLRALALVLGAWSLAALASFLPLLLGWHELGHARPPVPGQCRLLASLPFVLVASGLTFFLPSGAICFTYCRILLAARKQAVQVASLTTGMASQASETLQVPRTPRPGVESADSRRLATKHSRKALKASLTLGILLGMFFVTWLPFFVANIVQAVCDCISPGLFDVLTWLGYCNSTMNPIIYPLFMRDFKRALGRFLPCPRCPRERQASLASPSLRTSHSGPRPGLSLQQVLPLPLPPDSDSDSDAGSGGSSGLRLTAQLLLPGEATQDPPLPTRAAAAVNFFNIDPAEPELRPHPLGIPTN
Sequence of Adenosine receptor A2a (Homo sapiens) (P29274 whole entry): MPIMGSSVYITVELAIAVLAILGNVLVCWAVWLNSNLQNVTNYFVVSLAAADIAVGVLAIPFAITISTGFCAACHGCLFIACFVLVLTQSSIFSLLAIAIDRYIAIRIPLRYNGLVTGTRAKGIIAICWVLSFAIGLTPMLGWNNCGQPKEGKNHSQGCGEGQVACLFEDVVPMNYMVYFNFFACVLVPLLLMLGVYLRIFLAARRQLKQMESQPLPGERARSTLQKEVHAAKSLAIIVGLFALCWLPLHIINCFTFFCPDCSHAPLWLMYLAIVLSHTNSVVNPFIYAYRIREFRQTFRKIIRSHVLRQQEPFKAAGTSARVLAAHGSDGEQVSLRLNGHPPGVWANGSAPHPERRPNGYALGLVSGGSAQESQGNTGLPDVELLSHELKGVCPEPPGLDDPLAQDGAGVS
Sequence of D(2) dopamine receptor (Homo sapiens) (P14416 whole entry): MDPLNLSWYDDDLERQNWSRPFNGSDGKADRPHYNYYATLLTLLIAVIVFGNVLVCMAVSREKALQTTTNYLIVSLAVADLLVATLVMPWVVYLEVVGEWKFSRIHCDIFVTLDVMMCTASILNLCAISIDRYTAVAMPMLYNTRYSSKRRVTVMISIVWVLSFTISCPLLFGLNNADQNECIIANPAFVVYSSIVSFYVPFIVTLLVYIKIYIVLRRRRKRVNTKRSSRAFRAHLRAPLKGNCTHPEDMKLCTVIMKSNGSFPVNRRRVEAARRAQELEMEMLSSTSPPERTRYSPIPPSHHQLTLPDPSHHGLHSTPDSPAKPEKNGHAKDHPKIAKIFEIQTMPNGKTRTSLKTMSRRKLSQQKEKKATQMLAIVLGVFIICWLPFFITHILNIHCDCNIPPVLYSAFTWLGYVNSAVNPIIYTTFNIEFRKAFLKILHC
Sequence of Caspase-2 (Homo sapiens) (P42575 170-325 limits assumed): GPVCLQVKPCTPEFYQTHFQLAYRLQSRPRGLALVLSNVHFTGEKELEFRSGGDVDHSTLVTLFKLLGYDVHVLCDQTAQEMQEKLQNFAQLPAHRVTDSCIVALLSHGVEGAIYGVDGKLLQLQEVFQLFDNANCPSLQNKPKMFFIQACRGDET
Sequence of Caspase-2 (Homo sapiens) (P42575 334-452 limits assumed): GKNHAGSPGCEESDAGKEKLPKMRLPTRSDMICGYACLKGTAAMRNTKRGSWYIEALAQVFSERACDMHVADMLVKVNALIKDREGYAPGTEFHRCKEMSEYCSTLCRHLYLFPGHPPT
Sequence of Cathepsin G (Homo sapiens) (P08311 whole entry): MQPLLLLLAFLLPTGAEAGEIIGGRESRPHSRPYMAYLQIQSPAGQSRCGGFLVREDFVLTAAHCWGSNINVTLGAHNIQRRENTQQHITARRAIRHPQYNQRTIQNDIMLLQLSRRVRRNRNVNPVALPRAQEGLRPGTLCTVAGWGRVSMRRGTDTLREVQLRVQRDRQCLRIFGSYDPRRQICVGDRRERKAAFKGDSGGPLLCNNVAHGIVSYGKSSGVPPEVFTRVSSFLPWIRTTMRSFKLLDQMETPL

## C=C[C@@H]1C[C@]1(NC(=O)[C@@H]1C[C@@H](Oc2cc(-c3csc(NC(=O)C(C)C)n3)nc3c(Br)c(OC)ccc23)CN1C(=O)[C@@H](NC(=O)OC1CCCC1)C(C)(C)C)C(=O)O
[1]
  inhibition: 19%
[2]
  Tmax: 2 h
[3]
  Cmax: 3800 nM
[4]
  inhibition: 18%
Trypsin (Homo sapiens)
  inhibition: 2%
Rattus norvegicus [5]
  inhibition: 6%
[6]
  inhibition: 22%
[7]
  inhibition: 14%
[8]
  inhibition: 43%
Hepatitis C virus
  EC50: 50 nM
Rattus norvegicus [9]
  inhibition: 9%
[10]
  inhibition: 78%
Rattus norvegicus [11]
  inhibition: 7%
[12]
  inhibition: 13%
[13]
  inhibition: 21%
[14]
  inhibition: 0%
[15]
  inhibition: 5%
[16]
  inhibition: 18%
Rattus norvegicus [17]
  inhibition: 28%
[18]
  inhibition: 5%
[19]
  inhibition: 4%
[20]
  inhibition: 50%
[21]
  AUC(0-inf): 1.63 µM·h
[22]
  inhibition: 20%
Caspase-4 (Homo sapiens)
  inhibition: 33%
[23]
  inhibition: 6%
[24]
  inhibition: 11%
Caspase-5 (Homo sapiens)
  inhibition: 24%
Rattus norvegicus [25]
  inhibition: 16%
[26]
  inhibition: 23%
[27]
  inhibition: 18%
[28]
  inhibition: 10%
Mesocricetus auratus
  inhibition: 12%
[29]
  inhibition: 3%
[30]
  Cmax: 410 nM
[31]
  Cmax: 2000 nM
[32]
  AUC(0-inf): 8.3 µM·h
[33]
  MRT: 3.7 h
Caspase-2 (Homo sapiens)
  inhibition: 5%
[34]
  inhibition: 7%
[35]
  inhibition: 11%
Cavia porcellus
  inhibition: 23%
Cathepsin C (Bos taurus)
  inhibition: 1%
[36]
  AUC: 8.3 µM·h
Rattus norvegicus [37]
  inhibition: 5%
